In article PMC4427841 (British journal of haematology, 2010):
“And” between values parts separate entries of the source, which are not always exact repeats. Equal entries are not always repeated. “Also recorded” adds a separate entry of the source.

What was measured:
[1] = tested on: CHOP/GADD153, phospho-eIF2α, Bip, Hsp70 in xenografted MM.1S tumors; assay: Immunoblot of ER stress proteins in tumor lysates; format: in vivo, CB-17 SCID mice; conditions: tumors harvested 3h after last dose (Day 21)
[2] = tested on: Factor VIII-positive cells in xenografted MM.1S tumors; assay: IHC Factor VIII staining; format: in vivo, CB-17 SCID mice; conditions: vs vehicle alone, tumors harvested Day 21
Procedure, shortened: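 Xenograft-bearing mice received vehicle or 0.15 mg/kg i.v. twice weekly for three weeks. MM.1S tumors were harvested 3h after the last dose (Day 21), and paraffin-embedded sections were immunostained for Factor VIII as an angiogenesis marker. The images shown are representative of two mice per treatment.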

CT-L proteasome activity = conditions: MTD doses (0.7 mg/m^2), other clinical trials; cited from earlier work
MM.1S tumors = assay: Human plasmacytoma xenograft efficacy study; format: in vivo, CB-17 SCID mice; conditions: 0.15 mg/kg i.v. twice a week for three weeks
Procedure, shortened: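 Male CB-17 SCID mice (4-6 wk) were given 5.0 × 106 MM.1S cells s.c. in the flank in serum-free RPMI. They then received 0.15 mg/kg i.v. or vehicle (2% DMSO/98% of 5% Solutol) twice weekly for three weeks (D1, D4, D8, D11, D15, D18); n=5 per group. Tumors were measured with calipers every third day, and volume was calculated as V = 0.5 a × b2. Mean ± SD; Student's t test, P < 0.05.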

[3] = Tolerability in efficacy study; format: in vivo, CB-17 SCID mice; conditions: 0.15 mg/kg i.v. twice a week for three weeks
[4] = tested on: caspase-3 activation / PARP cleavage in xenografted MM.1S tumors; assay: In situ detection of apoptosis and immunoblot; format: in vivo, CB-17 SCID mice
Procedure, shortened: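 Xenograft-bearing mice were treated i.v. with 0.15 mg/kg or vehicle twice weekly for three weeks. Tumors were harvested on Day 21, either 3h after the last dose (immunoblot) or at endpoint (IHC). For in situ staining, apoptotic cells were identified by cleaved caspase-3. Tumor lysates (three mice per group) were immunoblotted for PARP, cleaved caspase-3 and GAPDH, using HRP-conjugated secondary antibodies and ECL detection.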

[5] = tested on: 20S proteasome CT-L, C-L, and T-L activities; assay: Ex vivo 20S proteasome activities; format: in vivo, CB-17 SCID mice bearing human MM.1S tumors; conditions: for inhibition of all three proteasome activities in tumor: approximately
Procedure, shortened: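 Male CB-17 SCID mice (4-6 wk) carrying s.c. flank MM.1S xenografts (5.0 × 10^6 cells) were dosed i.v. at ∼200-300 mm3 with 0.15 mg/kg once (D1) or three times (D1, D4, D8), or with vehicle (2% DMSO in 5% Solutol). Euthanasia at 10 min, 1, 4, 24h. Homogenates used 20 μg protein in HEPES/EDTA pH 8.0 buffer with 60 μM fluorogenic substrate (Bz-VGR-AMC for T-L) and 0.05% SDS for CT-L/C-L. Reported as % inhibition vs vehicle; mean ± SD, n = 3.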

proteasome [6] = conditions: rats, single dose 0.15 mg/kg; ref Chauhan, et al 2005; cited from earlier work
[7] = target: 20S proteasome chymotrypsin-like (CT-L, β5) activity (Homo sapiens, UniProt P28074); format: in vivo, CB-17 SCID mice bearing human MM.1S tumors; conditions: MM1.S, iv, read-out: CT-L proteasome activity inhibition in tumors, tumor, 24h after a single treatment, 0.15 mg/kg i.v.
proteasome [8] = conditions: ref Chauhan, et al 2005; cited from earlier work
[9] = tumors, single dose 0.15 mg/kg i.v.

C[C@@]12OC(=O)[C@]1([C@@H](O)[C@@H]1C=CCCC1)NC(=O)[C@@H]2CCCl [NPI-0052, marizomib]
endoplasmic stress-response proteins in tumor lysates [1]: upregulation of CHOP/GADD153, phospho-eIF2α, Bip, and Hsp70
Factor VIII-positive cells in tumor sections [2]: dramatically decreased
inhibition of CT-L proteasome activity at MTD doses (CT-L proteasome activity): Complete inhibition
neuropathy or myelosuppression at MTD doses (CT-L proteasome activity): without evidence of neuropathy or myelosuppression
day on which anti-MM activity (delay in tumor growth) was first evident (MM.1S tumors): 7 days and 5 to 7 days
tumor growth relative to vehicle-treated control (MM.1S tumors): significantly decreased tumor growth
toxicity (body weight, overall appearance) [3]: not associated with any toxicity
PARP cleavage in tumor lysates ([4]; tumors harvested 3h after last treatment (Day 21)): robust cleavage
caspase-3 positive cells in tumor sections ([4]; tumors harvested day 21, vs untreated control mice): increased numbers of caspase-3 positive cells
time to onset of inhibition of all three proteasome activities ([5]; PWB, liver, spleen, lung, kidney, single dose 0.15 mg/kg i.v.): ≤ 10 min
time for proteasome activities to return to baseline ([5]; all tissues examined except PWB and tumors, single dose): ≤ 24 h
inhibition of proteasome activity in brain ([5]; brain tissue, any time point after single or three doses, 0.15 mg/kg i.v., 0.15 mg/kg): does not inhibit; also recorded: no significant inhibition
time for recovery of all three proteasome activities ([5]; liver, kidney, lung, spleen, after three doses): ≤ 24 h
inhibition of all three proteasome activities in most tissues ([5]; most tissues, without significant toxicity): greater than 70%
duration of proteasome inhibition ([5]; other organs (lung, liver, spleen, kidney)): < 24 h
inhibition of all three proteasome activities in tumor ([5]; 24h post single dose): 25-60%
inhibition of all three proteasome activities in tumor ([5]; 24h post third dose): 70-80%
duration of proteasome inhibition ([5]; tumors and PWB): > 24 h
inhibition of all three proteasome activities ([5]; tumors, PWB and other tissues except brain, within 10 mins following the third dose, 0.15 mg/kg i.v.): 65-90%
time of maximal inhibition of proteasome activities in tumors [5, 9]: 24 h
time to onset of inhibition of proteasome activities in tumors [5, 9]: ≤ 1 h
time for recovery of proteasome inhibition in PWB (proteasome [6]): ≤ 7 days
inhibition at 0.15 mg/kg [7]: 60%

CC(C)C[C@H](NC(=O)[C@H](Cc1ccccc1)NC(=O)c1cnccn1)B(O)O [bortezomib]
time for recovery of proteasome activity in blood (proteasome [8]): ≥ 48 h
